Experimental data taken from ChEMBL document CHEMBL2057102, “Aminothienopyridazine inhibitors of tau aggregation: evaluation of structure-activity relationship leads to selection of candidates with desirable in vivo properties” (Bioorg Med Chem, 2012).

Columns and labels:
Homo sapiens [1] = organism: Homo sapiens; assay: Inhibition of heparin-induced tau K18PL mutant aggregation assessed as soluble tau fragment level at 50 uM after 5 days by SDS-PAGE analysis
Summary of the method: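 Secondary centrifugation assay. Heparin-induced K18 P301L tau fibrillization mixtures with compound at 50 μM were centrifuged. Soluble and insoluble fractions were analysed by SDS-PAGE to give the percentage of tau remaining soluble.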

Homo sapiens [2] = organism: Homo sapiens; assay: Inhibition of heparin-induced alexa red-labelled tau K18PL mutant aggregation after 6 hrs by thioflavin-T fluorescence assay relative to control
Summary of the method: (§1)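 Heparin-induced fibrillization of tau K18 fragment (residues 244–369) carrying P301L, with tau at 20 μM in sodium acetate buffer. Fibril formation was read by thioflavin-T fluorescence. IC50 came from sigmoidal fitting of concentration-response data, each concentration in triplicate. Values are from a single fit, or the mean of 2 or more analyses where marked.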

[3] = Ratio of fraction unbound in brain homogenate to plasma in mouse at 1 uM after 5 hrs by equilibrium dialysis; type: ADME, tissue-based
Summary of the method: (§2)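 Rapid equilibrium dialysis. Compound at 1 μM in mouse plasma or brain homogenate, each diluted threefold with 100 mM sodium phosphate pH 7.4. Triplicate samples dialysed against the same buffer for 5 h at 37 °C with shaking. Both sides were matrix-matched, extracted with acetonitrile and run by LC-MS/MS. fu is buffer response over sample response; brain fu was corrected for tissue dilution.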

Mus musculus = assay: Ratio of drug level in brain to plasma in B6C3F1 mouse at 5 mg/kg, ip after 1 hr
[4] = Inhibition of heparin-induced alexa red-labelled tau K18PL mutant aggregation after 6 hrs by thioflavin-T fluorescence assay; design: species or system Homo sapiens; summary of the method: as §1
Brain [5] = assay: Fraction unbound in mouse brain homogenate at 1 uM after 5 hrs by equilibrium dialysis; type: ADME, tissue-based; summary of the method: as §2
[6] = (§3) Drug uptake in B6C3F1 mouse brain at 5 mg/kg, ip after 1 hr; type: ADME, organism-based; design: dose 5 mg/kg, route intraperitoneal; settings: B6C3F1, mouse, brain, read-out: Drug uptake
Summary of the method: (§4)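 Single i.p. dose of 5 mg/kg, sacrifice 1 h later. Perfused brain hemispheres were homogenized in 10 mM ammonium acetate pH 5.7 (50% w/v). EDTA plasma was taken. Brain homogenate or plasma was extracted with acetonitrile and analysed by LC-MS/MS (MRM) against matrix standard curves. Brain-to-plasma ratio was taken from total levels.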

[7] = (§5) Drug uptake in B6C3F1 mouse plasma at 5 mg/kg, ip after 1 hr; type: ADME, organism-based; design: dose 5 mg/kg, route intraperitoneal; settings: B6C3F1, mouse, plasma; summary of the method: as §4
Brain [8] = assay: as §3; type: ADME, organism-based; design: dose 5 mg/kg, route intraperitoneal; settings: mouse, in vivo, 1 h, BLD = below limit of detection; summary of the method: as §4
Plasma = assay: as §5; type: ADME, organism-based; design: dose 5 mg/kg, route intraperitoneal; settings: mouse, in vivo, 1 h, BLD = below limit of detection; summary of the method: as §4

SMILES: Cc1nn(Cc2ccccc2)c(=O)c2c(N)scc12
- inhibition (Homo sapiens [1]): 73%
- Imax (Homo sapiens [2]): 89%
- Ratio [3]: 0.77
- BPR (Mus musculus): 0.6
- IC50 [4]: 1.6 µM
- Fu (Brain [5]): 5.1%
- concentration at 1 h [6]: 48 ng/g
- concentration at 1 h [7]: 78 ng/mL

SMILES: Nc1scc2c(C(=O)NC3CC3)nn(-c3ccc(C(F)(F)F)cc3)c(=O)c12
- inhibition (Homo sapiens [1]): 83%
- Imax (Homo sapiens [2]): 64%
- IC50 [4]: 6.3 µM

SMILES: CCOC(=O)c1nn(-c2cccc(Cl)c2)c(=O)c2c(N)scc12
- inhibition (Homo sapiens [1]): 73%
- Imax (Homo sapiens [2]): 82%
- IC50 [4]: 3.2 µM

SMILES: CCOC(=O)c1nn(-c2ccc(F)cc2)c(=O)c2c(N)scc12
- inhibition (Homo sapiens [1]): 63%
- Imax (Homo sapiens [2]): 77%
- IC50 [4]: 1 µM

SMILES: Nc1scc2c(C(=O)NCC(F)(F)F)nn(-c3ccc(F)cc3)c(=O)c12
- inhibition (Homo sapiens [1]): 75%
- Imax (Homo sapiens [2]): 83%
- Ratio [3]: 2.31
- BPR (Mus musculus): 1.59
- IC50 [4]: 8 µM
- Fu (Brain [5]): 3.2%
- concentration at 1 h [6]: 637 ng/g
- concentration at 1 h [7]: 401 ng/mL

SMILES: CCOC(=O)c1nn(-c2ccccc2Cl)c(=O)c2c(N)scc12
- inhibition (Homo sapiens [1]): 71%
- Imax (Homo sapiens [2]): 75%
- IC50 [4]: 2 µM

SMILES: CCOC(=O)c1nn(-c2ccc(C(F)(F)F)cc2)c(=O)c2c(N)scc12
- inhibition (Homo sapiens [1]): 27%
- Imax (Homo sapiens [2]): 48%

SMILES: CC(C)NC(=O)c1nn(-c2ccc(F)cc2)c(=O)c2c(N)scc12
- inhibition (Homo sapiens [1]): 77%
- Imax (Homo sapiens [2]): 89%
- Ratio [3]: 1.3
- BPR (Mus musculus): 2.68
- IC50 [4]: 1.6 µM
- Fu (Brain [5]): 2.9%
- concentration at 1 h [6]: 280 ng/g
- concentration at 1 h [7]: 110 ng/mL

SMILES: Nc1scc2c(C(=O)O)nn(-c3ccccc3Cl)c(=O)c12
- inhibition (Homo sapiens [1]): 64%
- Imax (Homo sapiens [2]): 86%
- IC50 [4]: 3.2 µM

SMILES: Cc1nn(-c2ccc(Cl)cc2)c(=O)c2c(N)scc12
- inhibition (Homo sapiens [1]): 70%
- Imax (Homo sapiens [2]): 85%
- IC50 [4]: 2 µM

SMILES: Nc1scc2c(C(=O)NC3CC3)nn(-c3ccccc3Cl)c(=O)c12
- inhibition (Homo sapiens [1]): 44%
- Imax (Homo sapiens [2]): 68%

SMILES: CCOC(=O)C1=NN(c2ccc(Cl)cc2)C(=O)C(C#N)C1C (stereo not given)
- inhibition (Homo sapiens [1]): 21%
- Imax (Homo sapiens [2]): 4.4%

SMILES: O=C(O)c1nn(-c2ccc(F)cc2)c(=O)c2c1CSC2=O
- inhibition (Homo sapiens [1]): 87%
- Imax (Homo sapiens [2]): 92%
- IC50 [4]: 2.5 µM

SMILES: Cc1nn(C(C)C)c(=O)c2c(N)scc12
- inhibition (Homo sapiens [1]): 17%
- Imax (Homo sapiens [2]): 95%
- IC50 [4]: 19.9 µM

SMILES: Nc1scc2c(C(=O)O)nn(-c3ccc(C(F)(F)F)cc3)c(=O)c12
- inhibition (Homo sapiens [1]): 83%
- Imax (Homo sapiens [2]): 88%
- IC50 [4]: 19.9 µM

SMILES: CCOC(=O)c1nn(-c2ccc(Cl)cc2)c(=O)c2c(N)sc(Br)c12
- inhibition (Homo sapiens [1]): 62%
- Imax (Homo sapiens [2]): 92%
- IC50 [4]: 4 µM

SMILES: Cc1n[nH]c(=O)c2c(N)scc12
- inhibition (Homo sapiens [1]): 81%
- Imax (Homo sapiens [2]): 87%
- IC50 [4]: 8 µM
- Drug uptake (Brain [8]): BLD
- Cp (Plasma): BLD

SMILES: Cc1nn(-c2ccccn2)c(=O)c2c(N)scc12
- inhibition (Homo sapiens [1]): 78%
- Imax (Homo sapiens [2]): 85%
- BPR (Mus musculus): 0.116
- IC50 [4]: 2 µM
- concentration at 1 h [6]: 7.5 ng/g
- concentration at 1 h [7]: 61 ng/mL

SMILES: CC(C)c1ccc(-n2nc(C(=O)NC3CC3)c3csc(N)c3c2=O)cc1
- inhibition (Homo sapiens [1]): 86%
- Imax (Homo sapiens [2]): 82%
- IC50 [4]: 4 µM

SMILES: Nc1scc2c(C(=O)O)nn(-c3ccc(OC(F)(F)F)cc3)c(=O)c12
- inhibition (Homo sapiens [1]): 71%
- Imax (Homo sapiens [2]): 92%
- IC50 [4]: 1.6 µM

SMILES: Nc1scc2c(C(=O)O)nn(-c3ccc(O)cc3)c(=O)c12
- inhibition (Homo sapiens [1]): 70%
- Imax (Homo sapiens [2]): 84%
- IC50 [4]: 4 µM

SMILES: CC(C)n1nc(-c2ccccc2)c2csc(N)c2c1=O
- inhibition (Homo sapiens [1]): 92%
- Imax (Homo sapiens [2]): 89%
- IC50 [4]: 19.9 µM

SMILES: CCOC(=O)c1nn(-c2ccc(Cl)cc2)c(=O)c2c(NC)scc12
- inhibition (Homo sapiens [1]): 51%
- Imax (Homo sapiens [2]): 39%

SMILES: Nc1scc2c(-c3ccccc3)nn(CC(F)(F)F)c(=O)c12
- inhibition (Homo sapiens [1]): 82%
- Imax (Homo sapiens [2]): 103%
- IC50 [4]: 6.3 µM

SMILES: Cc1nn(C)c(=O)c2c(N)scc12
- inhibition (Homo sapiens [1]): 76%
- Imax (Homo sapiens [2]): 82%
- IC50 [4]: 2.5 µM
- Drug uptake (Brain [8]): BLD
- concentration at 1 h [7]: 10 ng/mL

SMILES: CCOC(=O)c1c(C(=O)c2ccccc2)csc1N
- inhibition (Homo sapiens [1]): 6.5%
- Imax (Homo sapiens [2]): 29%

SMILES: CC(C)NC(=O)c1nn(-c2ccc(O)cc2)c(=O)c2c(N)scc12
- inhibition (Homo sapiens [1]): 84%
- Imax (Homo sapiens [2]): 86%
- BPR (Mus musculus): 0.098
- IC50 [4]: 15.8 µM
- concentration at 1 h [6]: 14.1 ng/g
- concentration at 1 h [7]: 150 ng/mL

SMILES: Cc1nn(CC(F)(F)F)c(=O)c2c(N)scc12
- inhibition (Homo sapiens [1]): 78%
- Imax (Homo sapiens [2]): 81%
- IC50 [4]: 10 µM

SMILES: Nc1scc2c(C(=O)O)nn(-c3cccc(Cl)c3)c(=O)c12
- inhibition (Homo sapiens [1]): 73%
- Imax (Homo sapiens [2]): 92%
- IC50 [4]: 1.6 µM

SMILES: CCOC(=O)c1nn(-c2ccc(O)cc2)c(=O)c2c(N)scc12
- inhibition (Homo sapiens [1]): 69%
- Imax (Homo sapiens [2]): 81%
- IC50 [4]: 5 µM

SMILES: CCOC(=O)c1nn(-c2ccc(C(C)C)cc2)c(=O)c2c(N)scc12
- inhibition (Homo sapiens [1]): 17%
- Imax (Homo sapiens [2]): 8%

SMILES: CCOC(=O)c1nn(-c2ccc(Cl)cc2)c(=O)c2c1C(O)NC2=O (stereo not given)
- inhibition (Homo sapiens [1]): 15%
- Imax (Homo sapiens [2]): 57%

SMILES: Nc1scc2c(C(=O)O)nn(-c3ccc(F)cc3)c(=O)c12
- inhibition (Homo sapiens [1]): 83%
- Imax (Homo sapiens [2]): 84%
- IC50 [4]: 2 µM

SMILES: CC(C)NC(=O)c1nn(-c2cccc(Cl)c2)c(=O)c2c(N)scc12
- inhibition (Homo sapiens [1]): 73%
- Imax (Homo sapiens [2]): 82%
- IC50 [4]: 3.2 µM

SMILES: Cc1nn(C2CCCCC2)c(=O)c2c(N)scc12
- inhibition (Homo sapiens [1]): 86%
- Imax (Homo sapiens [2]): 65%
- IC50 [4]: 31.6 µM

SMILES: CC(C)NC(=O)c1nn(-c2ccc(Cl)cc2)c(=O)c2c1CSC2=O
- inhibition (Homo sapiens [1]): 85%
- Imax (Homo sapiens [2]): 96%
- BPR (Mus musculus): 0.0035
- IC50 [4]: 10 µM
- concentration at 1 h [6]: 16.3 ng/g
- concentration at 1 h [7]: 4700 ng/mL

SMILES: Cc1nn(-c2cccnc2)c(=O)c2c(N)scc12
- inhibition (Homo sapiens [1]): 84%
- Imax (Homo sapiens [2]): 74%
- IC50 [4]: 4 µM

SMILES: CCOC(=O)c1nn(-c2ccc(Cl)cc2)c(=O)c2c(N)sc(Cl)c12
- inhibition (Homo sapiens [1]): 65%
- Imax (Homo sapiens [2]): 88%
- IC50 [4]: 2 µM

SMILES: CCOC(=O)c1nn(-c2ccc(OC(F)(F)F)cc2)c(=O)c2c(N)scc12
- inhibition (Homo sapiens [1]): 29%
- Imax (Homo sapiens [2]): 41%

SMILES: CC(C)NC(=O)c1nn(-c2ccc(OC(F)(F)F)cc2)c(=O)c2c(N)scc12
- inhibition (Homo sapiens [1]): 42%
- Imax (Homo sapiens [2]): 67%
- IC50 [4]: 15.8 µM
